Source: PMC3355519 (Journal of Medicinal Chemistry, 2012)

Tests used:
HIV-1 PRI47V = HIV-1 PRI47V (Human immunodeficiency virus type 1 group M subtype B, UniProt P04585, C555A/C583A/I535V/L521I/L551I/Q495K); experiment: HIV-1 protease inhibition, fluorogenic p2/NC substrate, I47V mutant; assay type: biochemical
How it was run: (§1)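 Recombinant HIV-1 protease (HXB2) carried stabilising substitutions Q7K, L33I, L63I, C67A and C95A, plus the point mutation introduced by site-directed mutagenesis. It was expressed in E. coli BL21(DE3) and purified from inclusion bodies. Enzyme (12-45 nM final) was preincubated 5 min at 37 °C with test compound or DMSO in 0.1 M MES pH 5.6, 0.4 M NaCl, 1 mM EDTA, 5% glycerol. Abz-Thr-Ile-Nle-p-nitro-Phe-Gln-Arg-NH2 started the reaction, read 5 min at ex 340/em 420 nm. Ki = (IC50 − [E]/2)/(1 + [S]/Km).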

HIV-1LAI = settings: against HIV-1LAI; cited from earlier work
HIV-1 PRV82A = HIV-1 PRV82A (Human immunodeficiency virus type 1 group M subtype B, UniProt P04585, C555A/C583A/L521I/L551I/Q495K/V570A); experiment: HIV-1 protease inhibition, fluorogenic p2/NC substrate, V82A mutant; assay type: biochemical; settings: PRV82A vs PRWT
How it was run: as §1

[1] = test system: HIV-1 protease D30N/N88D double mutant; settings: cited from earlier work

Row | SMILES | Ki (HIV-1 PRI47V; Ki, PRI47V, pH 5.6, 37 °C) | change in the inhibition constant vs wild-type (HIV-1 PRI47V; PRI47V vs PRWT) | selectivity index (CC50/EC50) (HIV-1LAI) | change in the inhibition constant vs wild-type (HIV-1 PRV82A) | increase of Ki value compared to wild-type [1]
1 | COc1ccc(S(=O)(=O)N(C[C@H]2CCC(=O)N2)C[C@@H](O)[C@H](Cc2ccccc2)NC(=O)O[C@@H]2C[C@@H]3CCO[C@@H]3C2)cc1 [Compound 1] | 0.4 nM | less than 2 fold | > 3,600 | less than 2 fold | 
2 | Cc1c(O)cccc1C(=O)N[C@@H](CSc1ccccc1)[C@H](O)CN1C[C@H]2CCCC[C@H]2C[C@H]1C(=O)NC(C)(C)C [NFV, nelfinavir] |  |  |  |  | 260 fold
